Assay results reported in ChEMBL document CHEMBL1131199, “Structure-activity of novel rhodacyanine dyes as antitumor agents” (J Med Chem, 1998).
pIC50: −log10 of the molar value.

How the values were obtained:
CX-1 = assay: In vitro inhibition of growth of human carcinoma CX-1 cell line (clonogenic assay).; format: functional, cell-based
[1] = Lethal dose when administered intraperitoneally; format: toxicity; settings: mouse, ip
Mus musculus [2] = assay: In vivo ratio of median survival time of drug-treated to control, untreated tumor-bearing mice at a dose of 4 mg/kg for 7 days; format: functional
KB = assay: In vitro inhibition of growth of KB cells (cytotoxic assay).; format: functional, cell-based, Homo sapiens
[3] = Lethal dose when administered intravenously; format: toxicity; settings: mouse, iv
Mus musculus [4] = assay: Tumor inhibition (TI) ratio at a dose of 1 mg/kg for 4 day; format: functional
CV-1 [5] = assay: Compound was tested in vitro for inhibition of growth of cytotoxic CV-1 cell line; format: functional, cell-based, Homo sapiens; settings: Chlorocebus aethiops
Mus musculus [6] = assay: In vivo ratio of median survival time of drug-treated to control, untreated tumor-bearing mice at a dose of 5 mg/kg for 3 days; format: functional
Mus musculus [7] = assay: In vivo ratio of median survival time of drug-treated to control, untreated tumor-bearing mice at a dose of 10 mg/kg for 1 day; format: functional
[8] = The solubility in 0.9% saline was determined; format: ADME
[9] = The solubility in water was determined; format: ADME
Mus musculus [10] = assay: In vivo ratio of median survival time of drug-treated to control, untreated tumor-bearing mice at a dose of 10 mg/kg for 5 days; format: functional
Mus musculus [11] = assay: Tumor inhibition (TI) ratio at a dose of 3 mg/kg for 4 day; format: functional
Summary of the method: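 BDF1 mice (male, inbred, 5-week-old, ~1 week acclimation) implanted sc with 5 × 10^5 CA755 cells; compound given iv in 0.9% saline (0.2 mL/20 g body weight), 3 mg/kg/day × 4. Tumors weighed at day 11; inhibition (%) = (A − B)/A × 100, A and B being mean control and treated tumor weights. Five mice per group; Bartlett's, Dunnett's, Scheffé's tests.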

CV-1 [12] = assay: The IC50 value for 50%inhibition of cells on clonogenic CV-1 […] cytotoxic cell lines.; format: functional, cell-based; settings: Chlorocebus aethiops
Summary of the method: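 CV-1 cytotoxicity assay: cells seeded at 4×10^4 per 20 mm plate at 37 °C in 5% CO2. Next day, cells were exposed to varying compound concentrations for 1 week, stained with crystal violet, and viable cells counted.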

Mus musculus [13] = assay: In vivo ratio of median survival time of drug-treated to control, untreated tumor-bearing mice at a dose of 5 mg/kg for 5 days; format: functional
Mus musculus [14] = assay: In vivo ratio of median survival time of drug-treated to control, untreated tumor-bearing mice at a dose of 7 mg/kg for 5 days; format: functional
Summary of the method: (§1)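 Male Swiss nu/nu mice, about 5 weeks old, acclimated 1 week. LOX melanoma was first grown sc in nude mice, then made into a single-cell suspension with RBCs lysed by ammonium chloride. Each mouse got 2×10^6 LOX cells ip in PBS. From the next day, compound was given ip in 45% hydroxypropyl β-cyclodextrin in water. T/C is median survival of treated over untreated controls, as a percentage. Five mice per group.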

Mus musculus [15] = assay: In vivo ratio of median survival time of drug-treated to control, untreated tumor-bearing mice at a dose of 4 mg/kg for 5 days; format: functional; summary of the method: as §1
Mus musculus [16] = assay: In vivo ratio of median survival time of drug-treated to control, untreated tumor-bearing mice at a dose of 2 mg/kg for 5 days; format: functional
Mus musculus [17] = assay: In vivo ratio of median survival time of drug-treated to control, untreated tumor-bearing mice at a dose of 5 mg/kg for 4 day; format: functional

Row | Compound | pIC50 (CX-1; Homo sapiens, CX-1) | LD50 [1] [mg/kg] | pIC50 (KB; Homo sapiens, KB) | LD50 [3] [mg/kg] | also measured
1 | CC(=O)[O-].CCn1c(=O)/c(=C2\Sc3ccccc3N2C)s/c1=C\c1sc2ccccc2[n+]1CC | 7.22 | 30 | 7.22 | 5 | T/C (Mus musculus [2]): 163%; TI (Mus musculus [4]): 59.4%; pIC50 (CV-1 [5]): 5.85
2 | CCN1CCS/C1=C\C=c1/s/c(=C\c2sc3c4ccccc4ccc3[n+]2C)n(CC)c1=O | 7.52 | – | 6.31 | – | –
3 | CCn1c(=O)/c(=C/C=C2/N(C)c3ccccc3C2(C)C)s/c1=C\c1oc2c3ccccc3ccc2[n+]1CC.Cc1ccc(S(=O)(=O)[O-])cc1 | 8.00 | – | 6.57 | – | T/C (Mus musculus [6]): 94%
4 | CC(=O)[O-].CCN1C(C)=CS/C1=C\C=c1/s/c(=C\c2sc3ccccc3[n+]2CC)n(CC)c1=O | 7.22 | – | 6.60 | – | T/C (Mus musculus [7]): 138%
5 | CCn1c(=O)/c(=C2\Sc3ccccc3N2C)s/c1=C\c1cccc[n+]1CC.[I-] | – | – | – | – | solubility [8]: < 100 µg/mL; solubility [9]: 200 µg/mL; pIC50 (CX-1; cx-1): 6.10; pIC50 (KB; kb): 4.33
6 | CCN1/C(=C/C=c2\s/c(=C\c3sc4ccc5ccccc5c4[n+]3CC)n(CC)c2=O)Sc2ccc3ccccc3c21.Cc1ccc(S(=O)(=O)[O-])cc1 | 7.40 | – | 6.68 | – | T/C (Mus musculus [10]): 126%
7 | CCN1CCS/C1=C\C=c1/s/c(=C\c2sc3c4ccccc4ccc3[n+]2CCO)n(CC)c1=O | 6.41 | – | – | – | –
8 | CC(=O)[O-].CCn1c(=O)/c(=C2\Sc3ccccc3N2C)s/c1=C\c1cccc[n+]1CC | – | 50 | – | 20 | solubility [8]: > 5000 µg/mL; solubility [9]: > 5000 µg/mL; TI (Mus musculus [11]): 76.5%; pIC50 (CX-1; cx-1): 5.96; pIC50 (KB; kb): 6.07; pIC50 (CV-1 [12]): 4.20; T/C (Mus musculus [13]): >310%
9 | CCn1c(=O)/c(=C2\Sc3ccc4ccccc4c3N2C)s/c1=C\c1sc2c3ccccc3ccc2[n+]1CC.[Cl-] | 7.30 | – | 6.47 | – | T/C (Mus musculus [14]): 112%
10 | CCCC[n+]1c(/C=c2\s/c(=C\C=C3/SCCN3CC)c(=O)n2CC)sc2c3ccccc3ccc21 | 7.52 | – | 6.34 | – | –
11 | CC(=O)[O-].CCn1c(=O)/c(=C2\Sc3ccccc3N2C)s/c1=C\c1oc2ccccc2[n+]1CC | 6.74 | 10 | 5.95 | > 10 | T/C (Mus musculus [13]): 140%; pIC50 (CV-1 [5]): 4.83
12 | CC(=O)[O-].CCn1c(=O)/c(=C2\Sc3ccccc3N2C)s/c1=C\c1scc(C)[n+]1CC | 6.96 | 30 | 6.02 | 20 | T/C (Mus musculus [15]): >173%; pIC50 (CV-1 [5]): 4.63
13 | CC(=O)[O-].CCn1c(=O)/c(=C2\Sc3ccccc3N2C)s/c1=C\C1=[N+](CC)CCS1 | 5.98 | 40 | 5.21 | 15 | pIC50 (CV-1 [5]): 4.88; T/C (Mus musculus [16]): 133%
14 | CCn1c(=O)/c(=C2\Sc3ccccc3N2C)s/c1=C\c1cccc[n+]1CC.[Cl-] | – | 50 | – | 20 | solubility [8]: > 5000 µg/mL; solubility [9]: > 5000 µg/mL; TI (Mus musculus [11]): 75.5%; T/C (Mus musculus [17]): >344%; pIC50 (KB; kb): 6.09
15 | CCn1c(=O)/c(=C2\Oc3ccccc3N2C)s/c1=C\c1cccc[n+]1CC | < 5.62 | – | 5.43 | – | –
16 | CC(=O)[O-].CCn1c(=O)/c(=C2\Sc3ccc4ccccc4c3N2C)s/c1=C\c1oc2c3ccccc3ccc2[n+]1CC | 6.17 | – | 7.10 | – | T/C (Mus musculus [16]): 120%
17 | CC(=O)[O-].CCn1c(=O)/c(=C2\SCCN2C)s/c1=C\c1sc2ccc3ccccc3c2[n+]1CC | 6.80 | – | 6.60 | – | T/C (Mus musculus [15]): 106%
18 | CC(=O)[O-].CCn1c(=O)/c(=C2\Sc3ccccc3N2C)s/c1=C\c1ccc2ccccc2[n+]1CC | 6.55 | 30 | 6.55 | 10 | pIC50 (CV-1 [5]): 5.06; T/C (Mus musculus [16]): 124%
19 | CCN1CCS/C1=C\C=c1/s/c(=C\c2sc3c4ccccc4ccc3[n+]2CCC(=O)O)n(CC)c1=O | < 5.82 | – | < 4.82 | – | –
20 | CCN1C=CC=C/C1=C\C=c1/s/c(=C\c2sc3ccc4ccccc4c3[n+]2CC)n(CC)c1=O.[Cl-] | 7.10 | – | 6.11 | – | T/C (Mus musculus [15]): 122%
21 | CC(=O)[O-].CCn1c(=O)/c(=C2\Sc3ccccc3N2C)s/c1=C\C1CCC[n+]2c1sc1ccccc12 (stereo unspecified) | 6.64 | 30 | 6.64 | 3 | T/C (Mus musculus [15]): >208%; pIC50 (CV-1 [5]): 5.54
22 | CCN1CCS/C1=C\C=c1/s/c(=C\c2sc3c4ccccc4ccc3[n+]2CC)n(CC)c1=O | 7.70 | – | 6.49 | – | –
23 | CCn1c(=O)/c(=C/C=C2\Sc3ccc4ccccc4c3N2C)s/c1=C\c1scc(C)[n+]1CC | < 5.74 | – | 5.70 | – | –
24 | CCn1c(=O)/c(=C2\C=CC=CN2C)s/c1=C\c1sc2ccccc2[n+]1CC | 5.75 | – | 5.66 | – | –
25 | CC(=O)[O-].CCN1/C(=C/C=c2\s/c(=C\C3=[N+](CC)CCS3)n(CC)c2=O)C=Cc2ccccc21 | 6.80 | – | 6.04 | – | T/C (Mus musculus [10]): 143%
